# A selection: hits, their analogues and other compounds. The true share with any hit is near 4.3%.
# MC4R antag cAMP: human MC4R antagonism in cAMP assay; P32245; inhibition, % at 6.5 µM; MC4R-expressing cells, MTII-stimulated cAMP, LANCE TR-FRET; 360,000 compounds, 0.48% hits;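 active = inhibition above its plate's cutoff, the mean of tested wells on that plate plus 3 SD, cut at about 29% in these data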
#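 Assay system: U2OS-MC4R stable cell line; Also added: Melanotan II; Technique: Eu-cAMP/anti-cAMP TR-FRET, emission 671 nm; Times: 30-min compound, 1-h challenge, 1-h detection, room temperature.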
# MC4R barr agon: human MC4R agonism via beta-arrestin; U2OS MC4R beta-arrestin complementation, luminescence; percent of melanotan II response, DMSO zero; P32245; 360,000 compounds, 0.98% hits; activation, % at 8.9 µM;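 active = activation above a per-plate cutoff, the mean activation of sample wells on that plate plus 3 SD, cut at about 8% in these data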
# B2AR ag: activates human beta-2 adrenergic receptor causing internalization. P07550. Am2.2-beta2AR cells, FAP receptor internalization, flow cytometry. response, % (no concentration beside the values). 340,000 compounds, 0.43% hits. AID 504454;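 active = response above a set limit, near 3 SD of response in nonfluorescent compounds, cut at about 42% in these data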
# TAAR1 ag: agonists of human TAAR1 | Q96RJ0 | 360,000 compounds, 0.99% hits | AID 624467 | CHO RD-HGA16 TAAR1, Fluo-8 calcium fluorescence; vehicle wells 0%, saturating PEA agonist 100% | activation, % at 3 µM;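 active = activation above the mean activation of all test compounds in the run plus 3 SD, cut at about 38% in these data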
#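 Test system: RD-HGA16 (CHO) cells co-expressing Gα16 and hTAAR1; dosing: one-point dosing at 3 µM (nominal); timing: 17-24 h seeding, 75 min 37 °C dye, 30 min RT; signal: kinetic Fluo-8 calcium fluorescence; read-out basis: % activation relative to PEA EC100 response; controls: DMSO and PEA EC100; replicates: n 1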
# m5-HT2A agonist: activates the mouse 5-HT2A serotonin receptor. P35363. CHO-K1 mHTR2A beta-arrestin complementation, luminescence; percent of 30 µM serotonin response. activation, % at 7.6 µM. 360,000 compounds, 0.66% hits. AID 624169;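 active = activation above a run cutoff, the mean activation of all tested compounds plus 3 SD, cut at about 14% in these data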
# Target sequence (P35363 whole entry, looked up): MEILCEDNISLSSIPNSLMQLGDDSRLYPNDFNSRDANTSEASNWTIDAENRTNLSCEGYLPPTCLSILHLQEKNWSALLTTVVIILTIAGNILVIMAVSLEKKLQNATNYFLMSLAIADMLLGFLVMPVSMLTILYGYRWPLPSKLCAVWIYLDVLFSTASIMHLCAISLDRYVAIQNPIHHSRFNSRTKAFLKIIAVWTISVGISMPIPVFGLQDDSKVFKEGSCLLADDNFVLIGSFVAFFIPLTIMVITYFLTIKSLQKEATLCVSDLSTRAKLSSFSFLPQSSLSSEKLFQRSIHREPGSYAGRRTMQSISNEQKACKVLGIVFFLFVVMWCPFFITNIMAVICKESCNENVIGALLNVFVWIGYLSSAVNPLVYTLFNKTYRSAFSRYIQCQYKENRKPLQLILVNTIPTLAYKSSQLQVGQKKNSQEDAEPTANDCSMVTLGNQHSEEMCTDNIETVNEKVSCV
# TAAR1 antag: human TAAR1 antagonism | Q96RJ0 | CHO RD-HGA16 TAAR1, Fluo-8 calcium fluorescence, antagonist | inhibition, % at 3 µM | 360,000 compounds, 1.5% hits | AID 624466;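 active = inhibition above a per-plate cutoff, the mean inhibition of test compounds on that plate plus 3 SD, cut at about 49% in these data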
#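 Test system – hTAAR1-expressing CHO RD-HGA16 cells, Gα16-coupled · Reagent – β-PEA at EC80 concentration, post-compound challenge · Compound dosing – 3 µM, single point · Timing – 140 s kinetic read after compound, 140 s after agonist · Detection – Fluo-8 intracellular calcium dye fluorescence, real-time kinetic reads · Control set – DMSO and EC80 PEA controls · Repeats – n of 1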
# TAAR1 ag confirm: human TAAR1 agonism, confirmed; shares compounds with TAAR1 ag; CHO RD-HGA16 TAAR1, Fluo-8 calcium fluorescence; scaled: DMSO 0%, maximal phenethylamine 100%; activation, % at 3 µM; 2,400 compounds, 82% hits; AID 651783;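 active = activation above a cutoff set at the run's mean compound activation plus 3 SD, cut at about 39% in these data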
# Ga16 ag counter: nonselective agonism, TAAR1 counter-screen. shares compounds with TAAR1 ag. CHO-Ga16 parental, Fluo-8 calcium fluorescence; normalized to maximal ATP response, DMSO zero. activation, % at 3 µM. 2,400 compounds, 50% hits. AID 651787;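 active = activation above the run cutoff, the mean activation over all tested wells plus 3 SD, cut at about 12% in these data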
# TAAR1 desens: TAAR1 response desensitization, agonist counter-screen; shares compounds with TAAR1 ag; CHO RD-HGA16 hTAAR1, Fluo-8 calcium, beta-PEA response inhibition; inhibition, % at 3 µM; 2,400 compounds, 46% hits;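 active = inhibition above the run cutoff, the mean inhibition of all test compounds plus 3 SD, cut at about 49% in these data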;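 note: beta-PEA stimulus applied at its EC80; loss of beta-PEA calcium signal after compound pretreatment read as receptor desensitization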
# Ga16 nonsel ant: counter-screen for TAAR1 agonists: nonselective Ga16 antagonists; shares compounds with TAAR1 ag; CHO-Ga16 ATP-induced calcium, Fluo-8 fluorescence; inhibition, % at 3 µM; 2,400 compounds, 39% hits;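 active = inhibition above the plate's mean compound inhibition plus 3 SD, computed per plate, cut at about 22% in these data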
# Hits are given with their value; n = inactive; x = no result shown.
SMILES,MC4R antag cAMP,MC4R barr agon,B2AR ag,TAAR1 ag,m5-HT2A agonist,TAAR1 antag,TAAR1 ag confirm,Ga16 ag counter,TAAR1 desens,Ga16 nonsel ant
CCOc1ccc(S(=O)(=O)N2CCC(C(=O)NCc3ccncc3)CC2)cc1C,n,n,n,n,n,n,x,x,x,x
CCCN(C(=O)/C=C/c1nc2ccccc2s1)C1CCS(=O)(=O)C1 (configuration not stated),n,n,n,n,n,n,x,x,x,x
O=C(C(=O)N1CCC(CNC(=O)c2cccs2)CC1)c1cc2ccccc2o1,x,x,x,n,x,n,x,x,x,x
COCc1cc(N2CCN(C(=O)OC(C)(C)C)C[C@H]2C)ccc1Br,x,x,x,n,x,n,x,x,x,x
Cc1[nH]c2ccc(-c3nnc(SCC(=O)c4ccc(F)cc4)o3)cc2c1C,n,n,n,n,n,n,x,x,x,x
COC(=O)c1cccc(C(=O)N2CCCC(C(=O)c3cccc(OC(C)C)c3)C2)c1 (configuration not stated),n,n,n,53,n,n,n,n,n,n
COc1ccc(C(=O)CSc2nnc(CNC(=O)c3ccccc3F)n2C)cc1OC,n,n,n,n,n,n,x,x,x,x
Cc1ccc(CCNC(=O)C2CCN(S(=O)(=O)c3cccc4nsnc34)CC2)cc1,n,n,n,77,n,56,n,n,n,n
COc1cccc(-c2ccc3c(c2)[C@@H]2C[C@H]4[C@@H](CN2CC3)[C@H](C)ON4C)c1,x,x,x,n,x,n,x,x,x,x
CCC(=O)NCc1cc(-c2nn(C)c(=O)c3ccccc23)ccc1C,n,n,n,n,n,n,x,x,x,x
CCCCCCn1c(=O)[nH]c2nc3cc(N)c(C)cc3nc2c1=O,n,n,n,118,n,72,105,85,n,49
O=C(NCCc1ccccc1)C(NS(=O)(=O)c1cccc2nsnc12)c1ccccc1 (configuration not stated),n,n,n,41,n,n,76,n,n,n
COc1ccc(OCCNC(=O)c2ccc3nc(C)c(N(C)Cc4ccc(NC(C)=O)cc4)n3c2)cc1,n,n,x,n,n,n,x,x,x,x
Cc1cc(NS(=O)(=O)c2ccccc2)c(C)c(Cl)c1O,n,n,n,55,n,n,67,26,n,n
COc1cc(COCC(O)CN2C(C)CCCC2C)cc(OC)c1OC (configuration not stated),n,n,n,n,n,n,x,x,x,x
CCOc1ccc(NS(=O)(=O)c2ccc(C(=O)NCc3ccccn3)cc2)cc1,n,n,n,71,n,n,120,59,67,30
Cc1ccc(NS(=O)(=O)c2ccc(C(=O)NCc3ccncc3)cc2)cc1,n,n,n,69,n,n,61,25,n,32
Cc1ccc(NS(=O)(=O)c2ccc(C(=O)N3CCCCCC3)cc2)cc1,n,n,n,86,n,n,80,52,n,39
CCN(CC(=O)Nc1c(F)cccc1F)C(=O)c1cc2ccccc2oc1=O,n,n,n,n,n,n,x,x,x,x
COc1ccc(CC(=O)Nc2ccc(NC(=O)c3ccccc3F)cc2)cc1,n,n,n,109,n,99,60,35,n,n
Cc1ccc(S(=O)(=O)Nc2ccc3c(c2)OCCO3)cc1,n,n,n,n,n,n,x,x,x,x
CCCn1c(=O)c(C(=O)NNC(=O)c2ccccc2Cl)c(O)c2ccccc21,n,n,n,112,n,55,72,65,n,26
O=C(CO)c1c[nH]c2ccccc12,n,n,x,n,n,n,x,x,x,x

# High-throughput results as filed in PubChem.
